Reference: ChEMBL document CHEMBL1828552, “Synthesis and studies of novel 2-(4-cyano-3-trifluoromethylphenyl amino)-4-(quinoline-4-yloxy)-6-(piperazinyl/piperidinyl)-s-triazines as potential antimicrobial, antimycobacterial and anticancer agents” (2011)
Values after ≈ are worked out from the molar mass of the structure shown.

Columns and labels:
DU-145 = assay: Cytotoxicity against […] human DU145 cells after 48 hrs by SRB assay; assay type: functional; settings: DU-145, 48 h
Outline: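 SRB assay in DU-145 cells grown in RPMI 1640 with 10% FBS and 2 mM L-glutamine. Cells were plated and held 24 h before addition of four 10-fold concentrations. After 48 h, cells were TCA-fixed, stained with 0.4% SRB and read at 540 nm. GI50, TGI and LC50 were derived against time-zero and control wells; each value is the mean of three experiments.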

Klebsiella pneumoniae [1] = assay: Antibacterial activity against 10^5 CFU/mL Klebsiella pneumoniae MTCC 109 after 24 hrs by disc diffusion technique; assay type: functional
Outline: (§1)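 Disc diffusion on Mueller–Hinton agar poured 5 mm deep. The surface was swabbed with a 10⁵ CFU/mL […] suspension. Filter-paper discs 6.25 mm in diameter were soaked in compound in DMSO and placed on the agar. Plates were incubated 24 h at 37 ± 1 °C, and the inhibition zone was measured in mm. A DMSO disc served as blank.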

Staphylococcus aureus [2] = assay: Antibacterial activity against 10^5 CFU/mL Staphylococcus aureus MTCC 96 after 24 hrs by disc diffusion technique; assay type: functional; outline: as §1
Klebsiella pneumoniae [3] = assay: Antibacterial activity against 10^5 CFU/mL Klebsiella pneumoniae MTCC 109 after 24 hrs by agar streak dilution method; assay type: functional; settings: MTCC 109, 24 h
Outline: (§2)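 Agar streak dilution. Stock 100 µg/mL in DMSO; graded amounts were mixed into molten nutrient agar and poured at 4–5 mm depth. Plates carried serial dilutions over […]. About 10⁵ CFU/mL of each bacterium was applied, and plates were incubated at 37 ± 1 °C for 24 h. MIC was read from the dilution series.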

Proteus vulgaris [4] = assay: Antibacterial activity against 10^5 CFU/mL Proteus vulgaris MTCC 1771 after 24 hrs by disc diffusion technique; assay type: functional; outline: as §1
Bacillus cereus [5] = assay: Antibacterial activity against 10^5 CFU/mL Bacillus cereus MTCC 619 after 24 hrs by agar streak dilution method; assay type: functional; settings: MTCC 619, 24 h; outline: as §2
Aspergillus clavatus [6] = assay: Antifungal activity against 10^5 CFU/mL Aspergillus clavatus MTCC 1323 after 48 hrs by agar streak dilution method; assay type: functional; settings: MTCC 1323, 48 h
Outline: (§3)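 Agar streak dilution for fungi. Stock 100 µg/mL in DMSO; graded amounts were mixed into molten Sabouraud dextrose agar and poured at 4–5 mm depth. Serial dilutions ran over […]. About 10⁵ CFU/mL inoculum was applied, with incubation at 37 ± 1 °C for 48 h. MIC was read from the dilution series.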

Aspergillus niger [7] = assay: Antifungal activity against 10^5 CFU/mL Aspergillus niger MTCC 282 after 48 hrs by disc diffusion technique; assay type: functional
Staphylococcus aureus [8] = assay: Antibacterial activity against 10^5 CFU/mL Staphylococcus aureus MTCC 96 after 24 hrs by agar streak dilution method; assay type: functional; settings: MTCC 96, 24 h; outline: as §2
Proteus vulgaris [9] = assay: Antibacterial activity against 10^5 CFU/mL Proteus vulgaris MTCC 1771 after 24 hrs by agar streak dilution method; assay type: functional; settings: MTCC 1771, 24 h; outline: as §2
Escherichia coli [10] = assay: Antibacterial activity against 10^5 CFU/mL Escherichia coli MTCC 739 after 24 hrs by agar streak dilution method; assay type: functional; settings: MTCC 739, 24 h; outline: as §2
Bacillus cereus [11] = assay: Antibacterial activity against 10^5 CFU/mL Bacillus cereus MTCC 619 after 24 hrs by disc diffusion technique; assay type: functional; outline: as §1
Candida albicans [12] = assay: Antifungal activity against 10^5 CFU/mL Candida albicans MTCC 183 after 48 hrs by agar streak dilution method; assay type: functional; settings: MTCC 183, 48 h; outline: as §3
Pseudomonas aeruginosa [13] = assay: Antibacterial activity against 10^5 CFU/mL Pseudomonas aeruginosa MTCC 741 after 24 hrs by disc diffusion technique; assay type: functional; outline: as §1
Aspergillus fumigatus [14] = assay: Antifungal activity against 10^5 CFU/mL Aspergillus fumigatus MTCC 343 after 48 hrs by disc diffusion technique; assay type: functional
Salmonella typhi [15] = assay: Antibacterial activity against 10^5 CFU/mL Salmonella typhi MTCC 733 after 24 hrs by agar streak dilution method; assay type: functional, Salmonella enterica subsp. enterica serovar Typhi; settings: Salmonella enterica, MTCC 733, 24 h
Shigella flexneri [16] = assay: Antibacterial activity against 10^5 CFU/mL Shigella flexneri MTCC 1457 after 24 hrs by agar streak dilution method; assay type: functional; settings: MTCC 1457, 24 h; outline: as §2
Aspergillus niger [17] = assay: Antifungal activity against 10^5 CFU/mL Aspergillus niger MTCC 282 after 48 hrs by agar streak dilution method; assay type: functional; settings: MTCC 282, 48 h; outline: as §3
Shigella flexneri [18] = assay: Antibacterial activity against 10^5 CFU/mL Shigella flexneri MTCC 1457 after 24 hrs by disc diffusion technique; assay type: functional; outline: as §1
Aspergillus fumigatus [19] = assay: Antifungal activity against 10^5 CFU/mL Aspergillus fumigatus MTCC 343 after 48 hrs by agar streak dilution method; assay type: functional; settings: MTCC 343, 48 h; outline: as §3
Aspergillus clavatus [20] = assay: Antifungal activity against 10^5 CFU/mL Aspergillus clavatus MTCC 1323 after 48 hrs by disc diffusion technique; assay type: functional
Salmonella typhi [21] = assay: Antibacterial activity against 10^5 CFU/mL Salmonella typhi MTCC 733 after 24 hrs by disc diffusion technique; assay type: functional, Salmonella enterica subsp. enterica serovar Typhi
Outline: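 Disc diffusion. Mueller-Hinton agar autoclaved 120 °C 30 min, poured 5 mm deep. Surface swabbed with 10⁵ CFU/mL suspension […]. 6.25 mm filter-paper discs soaked in compound in DMSO; DMSO-only disc as blank. Incubated 37 ± 1 °C, 24 h for bacteria or 48 h for fungi. Ciprofloxacin and ketoconazole discs as reference drugs. Inhibition zone measured in mm.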

Pseudomonas aeruginosa [22] = assay: Antibacterial activity against 10^5 CFU/mL Pseudomonas aeruginosa MTCC 741 after 24 hrs by agar streak dilution method; assay type: functional; settings: MTCC 741, 24 h; outline: as §2
Escherichia coli [23] = assay: Antibacterial activity against 10^5 CFU/mL Escherichia coli MTCC 739 after 24 hrs by disc diffusion technique; assay type: functional; outline: as §1
Candida albicans [24] = assay: Antifungal activity against 10^5 CFU/mL Candida albicans MTCC 183 after 48 hrs by disc diffusion technique; assay type: functional

Compound | GI50 (DU-145) | LC50 (concentration giving 50% net cell kill relative to time zero) (DU-145) | TGI (DU-145) | inhibition zone (IZ) (Klebsiella pneumoniae [1]) | inhibition zone (IZ) (Staphylococcus aureus [2]) | MIC (Klebsiella pneumoniae [3]) | inhibition zone (IZ) (Proteus vulgaris [4]) | MIC (Bacillus cereus [5]) | MIC (Aspergillus clavatus [6]) | inhibition zone (IZ) (Aspergillus niger [7]) | MIC (Staphylococcus aureus [8]) | MIC (Proteus vulgaris [9]) | MIC (Escherichia coli [10]) | inhibition zone (IZ) (Bacillus cereus [11]) | MIC (Candida albicans [12]) | inhibition zone (IZ) (Pseudomonas aeruginosa [13]) | inhibition zone (IZ) (Aspergillus fumigatus [14]) | MIC (Salmonella typhi [15]) | MIC (Shigella flexneri [16]) | MIC (Aspergillus niger [17]) | also measured
CC(C)N1CCN(c2nc(Nc3ccc(C#N)c(C(F)(F)F)c3)nc(Oc3ccnc4ccccc34)n2)CC1 | > 100 µM | > 100 µM | > 100 µM | 21 mm | 23 mm | 100 µg/mL (≈ 187 µM) | 21 mm | 50 µg/mL (≈ 93.5 µM) | 100 µg/mL (≈ 187 µM) | <10 mm | 50 µg/mL (≈ 93.5 µM) | 100 µg/mL (≈ 187 µM) | 50 µg/mL (≈ 93.5 µM) | 22 mm | 100 µg/mL (≈ 187 µM) | 22 mm | 17 mm | 100 µg/mL (≈ 187 µM) | 50 µg/mL (≈ 93.5 µM) | 100 µg/mL (≈ 187 µM) | inhibition zone (IZ) (Shigella flexneri [18]): 21 mm; MIC (Aspergillus fumigatus [19]): 100 µg/mL (≈ 187 µM); inhibition zone (IZ) (Aspergillus clavatus [20]): 17 mm; inhibition zone (IZ) (Salmonella typhi [21]): 21 mm; MIC (Pseudomonas aeruginosa [22]): 25 µg/mL (≈ 46.8 µM); inhibition zone (IZ) (Escherichia coli [23]): 22 mm; inhibition zone (IZ) (Candida albicans [24]): 18 mm
N#Cc1ccc(Nc2nc(Oc3ccnc4ccccc34)nc(N3CCN(C(c4ccccc4)c4ccc(Cl)cc4)CC3)n2)cc1C(F)(F)F (stereo not drawn) | > 100 µM | > 100 µM | > 100 µM | 25 mm | 25 mm | 12.5 µg/mL (≈ 18 µM) | 27 mm | 12.5 µg/mL (≈ 18 µM) | 50 µg/mL (≈ 72.1 µM) | 25 mm | 12.5 µg/mL (≈ 18 µM) | 6.25 µg/mL (≈ 9.02 µM) | 50 µg/mL (≈ 72.1 µM) | 25 mm | 25 µg/mL (≈ 36.1 µM) | 24 mm | 26 mm | 25 µg/mL (≈ 36.1 µM) | 25 µg/mL (≈ 36.1 µM) | 25 µg/mL (≈ 36.1 µM) | inhibition zone (IZ) (Shigella flexneri [18]): 22 mm; MIC (Aspergillus fumigatus [19]): 25 µg/mL (≈ 36.1 µM); inhibition zone (IZ) (Aspergillus clavatus [20]): 25 mm; inhibition zone (IZ) (Salmonella typhi [21]): 25 mm; MIC (Pseudomonas aeruginosa [22]): 12.5 µg/mL (≈ 18 µM); inhibition zone (IZ) (Escherichia coli [23]): 23 mm; inhibition zone (IZ) (Candida albicans [24]): 25 mm
CN1CCN(c2nc(Nc3ccc(C#N)c(C(F)(F)F)c3)nc(Oc3ccnc4ccccc34)n2)CC1 | 51.2 µM | > 100 µM | > 100 µM | <10 mm | <10 mm | 100 µg/mL (≈ 197 µM) | <10 mm | 100 µg/mL (≈ 197 µM) | 100 µg/mL (≈ 197 µM) | <10 mm | 100 µg/mL (≈ 197 µM) | 100 µg/mL (≈ 197 µM) | 100 µg/mL (≈ 197 µM) | <10 mm | 100 µg/mL (≈ 197 µM) | 14 mm | <10 mm | 100 µg/mL (≈ 197 µM) | 100 µg/mL (≈ 197 µM) | 100 µg/mL (≈ 197 µM) | inhibition zone (IZ) (Shigella flexneri [18]): 11 mm; MIC (Aspergillus fumigatus [19]): 100 µg/mL (≈ 197 µM); inhibition zone (IZ) (Aspergillus clavatus [20]): <10 mm; inhibition zone (IZ) (Salmonella typhi [21]): 13 mm; MIC (Pseudomonas aeruginosa [22]): 100 µg/mL (≈ 197 µM); inhibition zone (IZ) (Escherichia coli [23]): <10 mm; inhibition zone (IZ) (Candida albicans [24]): <10 mm
N#Cc1ccc(Nc2nc(Oc3ccnc4ccccc34)nc(N3CCN(C(c4ccccc4)c4ccccc4)CC3)n2)cc1C(F)(F)F | > 100 µM | > 100 µM | > 100 µM | 17 mm | 21 mm | 100 µg/mL (≈ 152 µM) | 19 mm | 25 µg/mL (≈ 38 µM) | 100 µg/mL (≈ 152 µM) | 14 mm | 50 µg/mL (≈ 75.9 µM) | 100 µg/mL (≈ 152 µM) | 100 µg/mL (≈ 152 µM) | 22 mm | 100 µg/mL (≈ 152 µM) | 19 mm | 20 mm | 100 µg/mL (≈ 152 µM) | 100 µg/mL (≈ 152 µM) | 100 µg/mL (≈ 152 µM) | inhibition zone (IZ) (Shigella flexneri [18]): 21 mm; MIC (Aspergillus fumigatus [19]): 100 µg/mL (≈ 152 µM); inhibition zone (IZ) (Aspergillus clavatus [20]): 16 mm; inhibition zone (IZ) (Salmonella typhi [21]): 19 mm; MIC (Pseudomonas aeruginosa [22]): 100 µg/mL (≈ 152 µM); inhibition zone (IZ) (Escherichia coli [23]): 19 mm; inhibition zone (IZ) (Candida albicans [24]): 15 mm
